Here are results for 15 compounds from ChEMBL document CHEMBL4699419, “Antileishmanial assessment of isoxazole derivatives against L. donovani” (RSC Med Chem, 2020).

As a reminder, the IC50 is the midpoint of a concentration-inhibition curve. A word on the CC50: it is the concentration that lowers cell viability or growth by half.

One data set deals with Leishmania donovani. Put plainly: Antileishmanial activity against late log phase promastigote stage of Leishmania donovani MHOM/IN/80/Dd8 harboring luciferase reporter gene incubated for 72 hrs by Steady-Glo luminescence assay. It counts as functional, organism-based. Particulars: Leishmania donovani, MHOM/IN/80/Dd8, 72 h; read-out: IC50. Summed up: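 Luciferase-transfected promastigotes kept at 25 ± 1 °C in medium 199 + 10% heat-inactivated FCS + G418 (20 μg ml–1). Late-log cells (5 × 10^5 per well) grown 72 h with graded compound concentrations from DMSO, DMSO dilution controls. Aliquot mixed 1:1 with Steady-Glo, luminescence (RLU) read; % inhibition vs control. IC50 by Probit regression, three independent experiments.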
(In general: A reporter such as luciferase makes a cellular process visible.)
Regarding `COC(=O)c1c([N+](=O)[O-])noc1-c1cccc(-c2ncoc2C)c1`, the IC50 was 0.86 µM.

As for `COC(=O)c1c(NCc2ccccc2)noc1-c1ccc(Cl)cc1Cl`, the IC50 is 35.4 µM.

In the case of `COC(=O)c1c(NCc2ccc(OC)cc2)noc1-c1ccc(Cl)cc1Cl`, the IC50 is 3.09 µM.

As to `COc1ccc(CNC(=O)c2c([N+](=O)[O-])noc2-c2ccc(Cl)cc2)cc1`, the IC50 worked out at 2.67 µM.

As to `COC(=O)c1c(NCc2ccc(C(C)(C)C)cc2)noc1-c1ccc([N+](=O)[O-])cc1`, the IC50 came to 49.7 µM.

Turning to `O=C(NCc1ccc(F)cc1)c1c([N+](=O)[O-])noc1-c1ccc(Cl)cc1`, the IC50 was 1.16 µM.

Turning to `COC(=O)c1c(NCCCCNc2ccnc3cc(Cl)ccc23)noc1-c1ccc([N+](=O)[O-])cc1`, the IC50 was found to be 2.85 µM.

As for `COC(=O)c1c(NCCCN2CCOCC2)noc1-c1cc2c(cc1[N+](=O)[O-])OCO2`, the IC50 turned out to be 27.8 µM.

Turning to `COc1cccc(CNC(=O)c2c([N+](=O)[O-])noc2-c2ccc(Cl)cc2)c1`, the IC50 came to 2.79 µM.

For the compound `COC(=O)c1c(NCCCNc2ccnc3cc(Cl)ccc23)noc1-c1cc2c(cc1[N+](=O)[O-])OCO2`, the half-inhibitory concentration (IC50) was 7.75 µM.

`O=C(c1c([N+](=O)[O-])noc1-c1ccc([N+](=O)[O-])cc1)N1CCOCC1`: the IC50 came to 2.71 µM.

Turning to `COC(=O)c1c(NCCCNc2ccnc3cc(Cl)ccc23)noc1-c1ccc([N+](=O)[O-])cc1`, the IC50 was found to be 3.37 µM.

For `COC(=O)c1c(NCCCN2CCOCC2)noc1-c1ccc(Cl)cc1Cl`, the IC50 is 2.58 µM.

`COC(=O)c1c(NCCNc2cc(C(F)(F)F)nc3c(C(F)(F)F)cccc23)noc1-c1ccc([N+](=O)[O-])cc1`: the IC50 was determined as 10.1 µM.

Take `COC(=O)c1c(NCCNc2cc(C(F)(F)F)nc3c(C(F)(F)F)cccc23)noc1-c1ccc(Cl)cc1Cl`: the IC50 is 48.2 µM.

In the next data set the test system is Leishmania donovani. The data set is described as follows: Antileishmanial activity against Leishmania donovani MHOM/IN/80/Dd8 promastigotes harboring luciferase reporter gene infected in mouse J774 cells assessed as inhibition of amastigote growth incubated for 72 hrs by Steady-Glo luminescence assay. Format: functional, organism-based. As to conditions: Leishmania donovani, MHOM/IN/80/Dd8, J774, 72 h; read-out: IC50. Summed up:
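J774A.1 mouse macrophages (2 × 10^5 per well, RPMI-1640 + 10% FCS, 37 °C CO2) infected after 24 h with stationary-phase luciferase-transgenic promastigotes at 1:10 macrophage:parasite; compounds in complete medium for 72 h at 37 °C. Medium swapped for PBS, Steady-Glo added, luminescence read; % inhibition vs untreated control RLU. IC50 by Probit log dose/response regression, three independent experiments.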
In the case of `COC(=O)c1c([N+](=O)[O-])noc1-c1cccc(-c2ncoc2C)c1`, the IC50 was found to be 7.1 µM.

Take `COC(=O)c1c(NCc2ccccc2)noc1-c1ccc(Cl)cc1Cl`: the IC50 amounted to 1.65 µM.

As for `COC(=O)c1c(NCc2ccc(OC)cc2)noc1-c1ccc(Cl)cc1Cl`, the IC50 stood at 23.9 µM.

Turning to `COc1ccc(CNC(=O)c2c([N+](=O)[O-])noc2-c2ccc(Cl)cc2)cc1`, the IC50 was 9.41 µM.

Turning to `COC(=O)c1c(NCc2ccc(C(C)(C)C)cc2)noc1-c1ccc([N+](=O)[O-])cc1`, the IC50 was 8.16 µM.

On to `O=C(NCc1ccc(F)cc1)c1c([N+](=O)[O-])noc1-c1ccc(Cl)cc1`, for which the IC50 came to 19.4 µM.

Regarding `COC(=O)c1c(NCCCCNc2ccnc3cc(Cl)ccc23)noc1-c1ccc([N+](=O)[O-])cc1`, the IC50 was found to be 1.84 µM.

For `COC(=O)c1c(NCCCN2CCOCC2)noc1-c1cc2c(cc1[N+](=O)[O-])OCO2`, the IC50 turned out to be 17 µM.

With `COc1cccc(CNC(=O)c2c([N+](=O)[O-])noc2-c2ccc(Cl)cc2)c1`, the IC50 amounted to 3.43 µM.

In the case of `COC(=O)c1c(NCCCNc2ccnc3cc(Cl)ccc23)noc1-c1cc2c(cc1[N+](=O)[O-])OCO2`, the IC50 was determined as 16.1 µM.

As to `O=C(c1c([N+](=O)[O-])noc1-c1ccc([N+](=O)[O-])cc1)N1CCOCC1`, the IC50 amounted to 15.6 µM.

`COC(=O)c1c(NCCCNc2ccnc3cc(Cl)ccc23)noc1-c1ccc([N+](=O)[O-])cc1`: the IC50 came out at 3.14 µM.

As for `COC(=O)c1c(NCCCN2CCOCC2)noc1-c1ccc(Cl)cc1Cl`, the IC50 is 21.2 µM.

For the compound `COC(=O)c1c(NCCNc2cc(C(F)(F)F)nc3c(C(F)(F)F)cccc23)noc1-c1ccc([N+](=O)[O-])cc1`, the IC50 was determined as 18.1 µM.

With `COC(=O)c1c(NCCNc2cc(C(F)(F)F)nc3c(C(F)(F)F)cccc23)noc1-c1ccc(Cl)cc1Cl`, the IC50 is 20.3 µM.

Test system in a further data set: not listed separately
Put plainly: Cytotoxicity against mouse J774A1 cells assessed as reduction in cell viability incubated for 48 hrs by MTT assay.
Conditions: not given
Format: cell-based, J774.A1. A digest of the protocol: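 J774A.1 macrophages, 0.2 × 10^6 per well, incubated overnight at 37 °C in 5% CO2, then exposed to compounds in DMSO for 48 h, with DMSO dilutions as controls. Viability read by MTT formazan at 600 nm. CC50 = 50% viability reduction versus medium-only cells, from probit regression; three independent experiments.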
On the technique in general: Tetrazolium assays rely on reduction of a dye to a coloured formazan, in cell work by metabolically active cells.
Regarding `COC(=O)c1c([N+](=O)[O-])noc1-c1cccc(-c2ncoc2C)c1`, the CC50 at 48 h came to 18.4 µM.

As for `COC(=O)c1c(NCc2ccccc2)noc1-c1ccc(Cl)cc1Cl`, the CC50 at 48 h amounted to 54.1 µM.

For `COC(=O)c1c(NCc2ccc(OC)cc2)noc1-c1ccc(Cl)cc1Cl`, the CC50 at 48 h was 34.6 µM.

`COc1ccc(CNC(=O)c2c([N+](=O)[O-])noc2-c2ccc(Cl)cc2)cc1`: the CC50 at 48 h was determined as 89.5 µM.

In the case of `COC(=O)c1c(NCc2ccc(C(C)(C)C)cc2)noc1-c1ccc([N+](=O)[O-])cc1`, the CC50 at 48 h was 81.4 µM.

On to `O=C(NCc1ccc(F)cc1)c1c([N+](=O)[O-])noc1-c1ccc(Cl)cc1`, for which the CC50 at 48 h was determined as 91.9 µM.

Consider `COC(=O)c1c(NCCCCNc2ccnc3cc(Cl)ccc23)noc1-c1ccc([N+](=O)[O-])cc1`, for which the CC50 at 48 h is 136 µM.

For the compound `COC(=O)c1c(NCCCN2CCOCC2)noc1-c1cc2c(cc1[N+](=O)[O-])OCO2`, the CC50 at 48 h came to 65 µM.

With `COc1cccc(CNC(=O)c2c([N+](=O)[O-])noc2-c2ccc(Cl)cc2)c1`, the CC50 at 48 h was 68.5 µM.

With `COC(=O)c1c(NCCCNc2ccnc3cc(Cl)ccc23)noc1-c1cc2c(cc1[N+](=O)[O-])OCO2`, the CC50 at 48 h was 73.6 µM.

Regarding `O=C(c1c([N+](=O)[O-])noc1-c1ccc([N+](=O)[O-])cc1)N1CCOCC1`, the CC50 at 48 h was found to be 66 µM.

`COC(=O)c1c(NCCCNc2ccnc3cc(Cl)ccc23)noc1-c1ccc([N+](=O)[O-])cc1`: the CC50 at 48 h is 106 µM.

As to `COC(=O)c1c(NCCCN2CCOCC2)noc1-c1ccc(Cl)cc1Cl`, the CC50 at 48 h worked out at 73 µM.

Regarding `COC(=O)c1c(NCCNc2cc(C(F)(F)F)nc3c(C(F)(F)F)cccc23)noc1-c1ccc([N+](=O)[O-])cc1`, the CC50 at 48 h is 73 µM.

In the case of `COC(=O)c1c(NCCNc2cc(C(F)(F)F)nc3c(C(F)(F)F)cccc23)noc1-c1ccc(Cl)cc1Cl`, the CC50 at 48 h was found to be 99 µM.

Test system in another data set: not listed separately
Put plainly: Selectivity index, ratio of CC50 for mouse J774.A1 cells to IC50 for amastigote form of Leishmania donovani MHOM/IN/80/Dd8. It counts as toxicity. Particulars: read-out: Ratio CC50/IC50. Summed up:
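Macrophages infected at a 1:10 ratio with stationary promastigotes, then treated 72 h at 37 °C; luminescence read with Steady-Glo. IC50 values from probit analysis.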
`COC(=O)c1c([N+](=O)[O-])noc1-c1cccc(-c2ncoc2C)c1`: the selectivity ratio was 2.5.

Consider `COC(=O)c1c(NCc2ccccc2)noc1-c1ccc(Cl)cc1Cl`, for which the selectivity ratio was determined as 32.8.

In the case of `COC(=O)c1c(NCc2ccc(OC)cc2)noc1-c1ccc(Cl)cc1Cl`, the selectivity ratio was 1.5.

In the case of `COc1ccc(CNC(=O)c2c([N+](=O)[O-])noc2-c2ccc(Cl)cc2)cc1`, the selectivity ratio was found to be 9.5.

As to `COC(=O)c1c(NCc2ccc(C(C)(C)C)cc2)noc1-c1ccc([N+](=O)[O-])cc1`, the selectivity ratio was determined as 9.69.

Regarding `O=C(NCc1ccc(F)cc1)c1c([N+](=O)[O-])noc1-c1ccc(Cl)cc1`, the selectivity ratio turned out to be 4.72.

In the case of `COC(=O)c1c(NCCCCNc2ccnc3cc(Cl)ccc23)noc1-c1ccc([N+](=O)[O-])cc1`, the selectivity ratio was 73.8.

For the compound `COC(=O)c1c(NCCCN2CCOCC2)noc1-c1cc2c(cc1[N+](=O)[O-])OCO2`, the selectivity ratio came out at 3.82.

`COc1cccc(CNC(=O)c2c([N+](=O)[O-])noc2-c2ccc(Cl)cc2)c1`: the selectivity ratio was found to be 20.

In the case of `COC(=O)c1c(NCCCNc2ccnc3cc(Cl)ccc23)noc1-c1cc2c(cc1[N+](=O)[O-])OCO2`, the selectivity ratio was 4.55.

As for `O=C(c1c([N+](=O)[O-])noc1-c1ccc([N+](=O)[O-])cc1)N1CCOCC1`, the selectivity ratio was 4.22.

Take `COC(=O)c1c(NCCCNc2ccnc3cc(Cl)ccc23)noc1-c1ccc([N+](=O)[O-])cc1`: the selectivity ratio came out at 33.9.

`COC(=O)c1c(NCCCN2CCOCC2)noc1-c1ccc(Cl)cc1Cl`: the selectivity ratio came to 3.44.

On to `COC(=O)c1c(NCCNc2cc(C(F)(F)F)nc3c(C(F)(F)F)cccc23)noc1-c1ccc([N+](=O)[O-])cc1`, for which the selectivity ratio stood at 4.03.

In the case of `COC(=O)c1c(NCCNc2cc(C(F)(F)F)nc3c(C(F)(F)F)cccc23)noc1-c1ccc(Cl)cc1Cl`, the selectivity ratio is 4.86.
